# Measurements of several laboratories.
# Lines come from different studies, so protocols differ.
# Target: Death-associated protein kinase 3 (DAPK3, Homo sapiens, UniProt O43293)
SMILES,assay,conditions,measurement,value
C#Cc1cccc(Nc2ncnc3cc(OCCOC)c(OCCOC)cc23)c1,cell-free assay,0.5 µM,remaining signal,95.4%
Cc1cnc(NC2CCOCC2)nc1-n1cnc(C(=O)NC(CN)c2cc(F)cc(Cl)c2)c1 (centres unmarked),"enzyme activity, inhibitor, radiometric",1 µM,remaining activity,107%
Cc1cc(NC(=O)c2cccc3cc(-c4cccc5[nH]nc(N)c45)ccc23)ccc1F,"enzyme activity, inhibitor",0.1 µM,activity vs control,105%
COc1cc2ncnc(Nc3ccc(Oc4ccccc4)c(C)c3C)c2cc1OC,"enzyme activity, inhibitor",1 µM,inhibition,1%
C[C@H](c1cccc(C#N)c1)n1cc(Cl)cc(C(N)=O)c1=N,"cell-free assay, competition with immobilised ligand",1 µM,remaining binding,100%
Cc1ccc(C(=O)Nc2ccc(CN3CCN(C)CC3)c(C(F)(F)F)c2)cc1C#Cc1cnc2cccnn12,"enzyme activity, inhibitor",23.5 nM,remaining activity,99%
Oc1cccc(-c2nc(N3CCOCC3)c3oc4ncccc4c3n2)c1,cell-free assay,0.5 µM,remaining signal,93.1%
CC(C)(C)c1nc(-c2cccc(NS(=O)(=O)c3c(F)cccc3F)c2F)c(-c2ccnc(N)n2)s1,"enzyme activity, inhibitor, radiometric",1 µM,remaining activity,54%
CCN(CC)CCNC(=O)c1c(C)[nH]c(/C=C2\C(=O)Nc3ccc(F)cc32)c1C,"enzyme activity, inhibitor",0.3 µM,inhibition,35%
O=c1nc(-c2ccccn2)sc2ccccc12,"binding, competition with immobilised ligand",1 µM,remaining binding,91%
COc1cc(-c2cc(-c3ccc(N4CCNCC4)cc3)cnc2C)cc(OC)c1OC,"enzyme activity, inhibitor",1 µM,inhibition,2%
COc1cc2ncnc(Nc3ccc(F)c(Cl)c3)c2cc1OCCCN1CCOCC1,cell-free assay,0.5 µM,remaining signal,95.7%
CC(C)(O)[C@H]1CC[C@H](Nc2ccc3ncc(-c4cccc(C(F)(F)F)c4)n3n2)CC1,"enzyme activity, inhibitor",1 µM,remaining activity,120%
O=S(=O)(NC1CCC(c2cc(F)ccc2F)(S(=O)(=O)c2ccc(Cl)cc2)CC1)C(F)(F)F (centres unmarked),"cell-free assay, competition with immobilised ligand",1 µM,remaining binding,97%
COc1cc(Cl)c(C(=O)N[C@@H](CN[C@H]2CC[C@@H](N)CC2)Cc2ccc(C#N)cc2)cc1-c1ccc(CN[C@H](C)c2ccc(C)cc2)o1,"enzyme activity, inhibitor",1 µM,remaining activity,89%
CCCCN(CCCC)C(=O)CN1C[C@H](c2cc(OC)c3c(c2)OCO3)[C@@H](C(=O)O)[C@@H]1CC(C)(C)CCC,"cell-free assay, competition with immobilised ligand",1 µM,remaining binding,100%
O=C(Nc1cnn(-c2csc(C(=O)NC3COC3)c2)c1)Nc1c(F)cccc1Cl,"enzyme activity, inhibitor",5 µM,remaining activity,108%
CN([C@@H]1CCc2c(CC(=O)O)c3ccccc3n2C1)S(=O)(=O)c1ccc(F)cc1,"cell-free assay, competition with immobilised ligand",1 µM,remaining binding,87%
Cc1ccc(Nc2nccc(N(C)c3ccc4c(C)n(C)nc4c3)n2)cc1S(N)(=O)=O,"enzyme activity, inhibitor",0.3 µM,inhibition,-7%
COc1cc(-c2cn(C3CCc4ccccc4N(CC(F)(F)F)C3=O)nn2)ccc1-n1ccc(C)n1 (centres unmarked),"cell-free assay, competition with immobilised ligand",1 µM,remaining binding,100%
CCN(CC)c1ccc(C2=NNC(=O)CC2C)cc1[N+](=O)[O-] (centres unmarked),"enzyme activity, inhibitor",10 µM,remaining activity,100%
O=C(Nc1cccnn1)N1CCC(=Cc2cccc(Oc3ccc(C(F)(F)F)cn3)c2)CC1,"cell-free assay, competition with immobilised ligand",1 µM,remaining binding,79%
CNC(=O)c1cc(Oc2ccc(NC(=O)Nc3ccc(Cl)c(C(F)(F)F)c3)cc2)ccn1,cell-free assay,0.5 µM,remaining signal,92.9%
